Assays:
[1] = biological target: T1, Adrenergic receptor alpha-1 (Homo sapiens, UniProt P35348+P25100+P35368); test: Inhibition of alpha-1 adrenoceptor (unknown origin)
T1 sequence (P35348 whole entry): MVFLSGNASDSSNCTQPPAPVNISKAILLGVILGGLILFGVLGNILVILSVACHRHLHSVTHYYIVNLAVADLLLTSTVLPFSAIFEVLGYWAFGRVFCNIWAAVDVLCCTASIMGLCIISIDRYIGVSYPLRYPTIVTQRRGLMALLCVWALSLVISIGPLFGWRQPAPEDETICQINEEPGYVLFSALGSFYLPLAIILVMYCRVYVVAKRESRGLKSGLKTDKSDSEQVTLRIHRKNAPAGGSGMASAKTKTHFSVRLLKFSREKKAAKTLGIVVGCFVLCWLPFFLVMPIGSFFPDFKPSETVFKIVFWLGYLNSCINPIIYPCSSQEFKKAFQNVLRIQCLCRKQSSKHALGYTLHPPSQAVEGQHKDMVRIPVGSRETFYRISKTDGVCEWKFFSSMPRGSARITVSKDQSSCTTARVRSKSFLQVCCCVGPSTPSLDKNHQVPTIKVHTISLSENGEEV
T1 sequence (P25100 whole entry): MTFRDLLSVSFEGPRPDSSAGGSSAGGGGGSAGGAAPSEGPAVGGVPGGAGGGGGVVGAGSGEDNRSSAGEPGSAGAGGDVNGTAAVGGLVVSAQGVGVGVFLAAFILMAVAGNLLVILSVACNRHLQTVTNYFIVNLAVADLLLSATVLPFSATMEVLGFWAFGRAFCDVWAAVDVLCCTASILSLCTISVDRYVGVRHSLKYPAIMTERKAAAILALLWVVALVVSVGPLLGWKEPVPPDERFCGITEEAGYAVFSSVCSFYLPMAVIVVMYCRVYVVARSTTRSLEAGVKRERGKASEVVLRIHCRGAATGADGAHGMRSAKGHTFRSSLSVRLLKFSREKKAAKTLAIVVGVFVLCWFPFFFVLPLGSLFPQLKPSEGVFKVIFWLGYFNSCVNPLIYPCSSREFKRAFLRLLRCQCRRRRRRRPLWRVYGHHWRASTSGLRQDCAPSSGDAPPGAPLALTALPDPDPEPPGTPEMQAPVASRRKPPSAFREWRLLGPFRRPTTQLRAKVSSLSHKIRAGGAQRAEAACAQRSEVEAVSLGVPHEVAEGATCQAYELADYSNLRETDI
T1 sequence (P35368 whole entry): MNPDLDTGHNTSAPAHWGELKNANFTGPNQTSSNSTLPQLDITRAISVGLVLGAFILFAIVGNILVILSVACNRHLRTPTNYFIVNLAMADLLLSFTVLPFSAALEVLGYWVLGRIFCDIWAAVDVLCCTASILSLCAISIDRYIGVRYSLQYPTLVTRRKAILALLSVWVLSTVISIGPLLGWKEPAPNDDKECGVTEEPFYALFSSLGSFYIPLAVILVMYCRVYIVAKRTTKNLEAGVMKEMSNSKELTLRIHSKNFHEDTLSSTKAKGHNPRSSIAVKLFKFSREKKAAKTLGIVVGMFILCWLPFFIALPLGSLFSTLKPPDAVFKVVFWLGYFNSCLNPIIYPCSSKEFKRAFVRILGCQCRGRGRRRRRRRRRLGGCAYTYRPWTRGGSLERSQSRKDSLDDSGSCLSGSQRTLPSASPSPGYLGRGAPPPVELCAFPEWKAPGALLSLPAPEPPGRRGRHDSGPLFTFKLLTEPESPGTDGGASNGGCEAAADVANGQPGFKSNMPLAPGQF

[2] = Oral bioavailability in jugular vein cannulated Sprague-Dawley rat at 6 mg/kg by HPLC-MS analysis; assay type: ADME, organism-based; settings: in vivo
How it was run: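 Cannulated, fed Sprague–Dawley rats were given 2 mg/kg intravenously and 6 mg/kg orally. Oral bioavailability came from the two routes. t1/2, plasma clearance and Vdss were estimated. Oral Cmax and AUC were taken over 0–24 h.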

Renin = biological target: T2, Renin (Homo sapiens, UniProt P00797); test: Inhibition of human recombinant renin expressed in CHO cells using RE(EDANS)IHPFHLVIHTK(Dabcyl)R as substrate incubated for 1 hr prior to substrate addition measured after 2 hrs by FRET-based enzymatic assay
T2 sequence (P00797 whole entry): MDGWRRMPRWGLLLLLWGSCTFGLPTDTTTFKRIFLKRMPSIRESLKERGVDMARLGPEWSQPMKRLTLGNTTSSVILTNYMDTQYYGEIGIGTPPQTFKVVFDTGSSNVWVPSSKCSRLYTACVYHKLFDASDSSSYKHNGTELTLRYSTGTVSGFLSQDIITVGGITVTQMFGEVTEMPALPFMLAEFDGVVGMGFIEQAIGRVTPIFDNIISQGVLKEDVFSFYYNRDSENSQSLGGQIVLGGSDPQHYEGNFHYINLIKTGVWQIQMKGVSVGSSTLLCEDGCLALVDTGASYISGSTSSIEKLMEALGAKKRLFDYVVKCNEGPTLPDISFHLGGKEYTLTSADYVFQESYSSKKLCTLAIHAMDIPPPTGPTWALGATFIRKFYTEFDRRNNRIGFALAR

Rattus norvegicus = test: Antihypertensive activity in po dosed double transgenic rat overexpressing human renin and human angiotensinogen assessed as reduction in mean arterial pressure; assay type: functional, organism-based; settings: Artery
How it was run: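 Double-transgenic rats overexpressing human renin and human angiotensinogen, with telemetry. Each received a single oral dose of 6 or 30 mg/kg. The read-out was mean arterial pressure, reported as the peak change from dosing.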

Beta-secretase 2 = biological target: T3, Beta-secretase 2 (Homo sapiens, UniProt Q9Y5Z0); test: Inhibition of human recombinant BACE-2 expressed in baculovirus-infected insect sf9 cells using RE( EDANS)-EVNLDAEF-K(DABSYL)-R as substrate incubated for 1 hr prior to substrate addition measured after 1 hr by FRET-based enzymatic assay
T3 sequence (Q9Y5Z0 whole entry): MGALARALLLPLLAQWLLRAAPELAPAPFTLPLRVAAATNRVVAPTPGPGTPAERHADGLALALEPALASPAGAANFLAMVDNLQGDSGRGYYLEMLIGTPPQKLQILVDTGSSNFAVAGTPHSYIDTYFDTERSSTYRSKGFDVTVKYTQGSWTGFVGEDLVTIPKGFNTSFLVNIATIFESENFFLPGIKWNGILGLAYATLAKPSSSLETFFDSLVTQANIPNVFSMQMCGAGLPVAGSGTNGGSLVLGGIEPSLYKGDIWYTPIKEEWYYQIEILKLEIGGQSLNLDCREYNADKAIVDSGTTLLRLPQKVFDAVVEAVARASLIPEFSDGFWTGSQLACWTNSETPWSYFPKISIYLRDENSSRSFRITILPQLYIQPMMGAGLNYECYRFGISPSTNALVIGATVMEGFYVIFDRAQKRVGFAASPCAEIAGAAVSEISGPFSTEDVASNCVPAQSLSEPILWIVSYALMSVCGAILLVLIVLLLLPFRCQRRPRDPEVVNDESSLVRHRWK

[3] = Inhibition of human recombinant pepsin A expressed in Escherichia coli using Dabcyl-E-R-Nle-F-L-S-F-P-EDANS as substrate incubated for 1 hr prior to substrate addition measured after 1 hr by FRET-based enzymatic assay
[4] = biological target: 5-hydroxytryptamine receptor 2B (Homo sapiens, UniProt P41595); test: Inhibition of 5-HT2B (unknown origin)
Chain of 5-hydroxytryptamine receptor 2B (P41595 whole entry): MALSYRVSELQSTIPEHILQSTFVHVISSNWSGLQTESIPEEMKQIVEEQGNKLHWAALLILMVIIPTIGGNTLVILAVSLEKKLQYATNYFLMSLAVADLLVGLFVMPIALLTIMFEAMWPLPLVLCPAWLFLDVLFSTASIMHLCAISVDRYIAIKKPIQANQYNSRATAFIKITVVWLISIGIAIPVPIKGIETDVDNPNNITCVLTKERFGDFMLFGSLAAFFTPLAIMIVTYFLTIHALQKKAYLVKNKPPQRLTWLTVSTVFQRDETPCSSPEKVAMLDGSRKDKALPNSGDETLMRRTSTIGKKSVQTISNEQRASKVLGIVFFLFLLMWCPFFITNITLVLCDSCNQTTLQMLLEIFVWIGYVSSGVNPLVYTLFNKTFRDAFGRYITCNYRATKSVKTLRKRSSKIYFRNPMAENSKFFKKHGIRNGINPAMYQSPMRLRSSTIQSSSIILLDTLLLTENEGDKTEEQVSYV

For `COCCCOc1cc(C(=O)N(C[C@@H]2CNC[C@H]2Cc2ccccc2)C(C)C)ccc1OC.Cl`, the IC50 [1] was > 1 µM, the bioavailability [2] was 53% and the IC50 (Renin) was 0.17 µM. For the same compound, the Activity (Rattus norvegicus) was “Dose-dependent effect”, the IC50 (Beta-secretase 2) was > 30 µM and the IC50 [3] was > 30 µM. For the same compound, the IC50 [4] was > 1 µM.
